Data from ChEMBL document CHEMBL4428067, “Drug Discovery against Psoriasis: Identification of a New Potent FMS-like Tyrosine Kinase 3 (FLT3) Inhibitor, 1-(4-((1H-Pyrazolo[3,4-d]pyrimidin-4-yl)oxy)-3-fluorophenyl)-3-(5-(tert-butyl)isoxazol-3-yl)urea, That Showed Potent Activity in a Psoriatic Animal Model” (J Med Chem, 2016).
The source made the active and inactive calls. The rule behind the calls is not given here.

What was measured:
[1] = biological target: T1, Receptor-type tyrosine-protein kinase FLT3 (Homo sapiens, UniProt P36888); test: Inhibition of recombinant human N-terminal GST-tagged FLT3 (564 to end residues) expressed by baculovirus in Sf21 insect cells measured after 10 mins in presence of [gamma-33P]ATP by scintillation counter method
T1 sequence (P36888 whole entry): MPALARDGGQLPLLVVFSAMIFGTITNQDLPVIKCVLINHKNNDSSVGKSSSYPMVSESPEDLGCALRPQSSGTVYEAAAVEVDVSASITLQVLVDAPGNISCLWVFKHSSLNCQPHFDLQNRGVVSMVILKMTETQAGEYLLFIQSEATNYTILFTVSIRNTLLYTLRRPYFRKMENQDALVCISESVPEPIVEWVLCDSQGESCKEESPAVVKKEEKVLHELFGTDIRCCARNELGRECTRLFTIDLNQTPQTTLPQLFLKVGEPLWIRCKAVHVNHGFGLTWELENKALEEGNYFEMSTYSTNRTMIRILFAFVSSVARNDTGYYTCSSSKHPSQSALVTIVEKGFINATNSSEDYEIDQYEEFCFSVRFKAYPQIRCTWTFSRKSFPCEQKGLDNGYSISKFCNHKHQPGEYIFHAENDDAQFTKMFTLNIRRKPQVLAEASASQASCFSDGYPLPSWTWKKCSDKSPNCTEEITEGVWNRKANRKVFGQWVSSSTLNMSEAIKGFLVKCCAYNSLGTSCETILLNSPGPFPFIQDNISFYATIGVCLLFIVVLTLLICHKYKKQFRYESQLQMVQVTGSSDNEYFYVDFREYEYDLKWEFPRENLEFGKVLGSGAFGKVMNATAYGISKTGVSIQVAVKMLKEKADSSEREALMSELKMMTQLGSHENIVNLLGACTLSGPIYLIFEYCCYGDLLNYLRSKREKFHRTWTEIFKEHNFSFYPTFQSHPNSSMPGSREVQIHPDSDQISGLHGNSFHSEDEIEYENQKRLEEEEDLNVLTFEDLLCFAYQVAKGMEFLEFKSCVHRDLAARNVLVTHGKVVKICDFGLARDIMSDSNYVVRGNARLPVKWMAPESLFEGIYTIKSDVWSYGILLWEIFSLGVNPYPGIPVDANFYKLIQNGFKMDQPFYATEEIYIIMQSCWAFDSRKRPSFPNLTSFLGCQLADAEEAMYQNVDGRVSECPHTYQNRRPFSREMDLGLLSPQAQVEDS

[2] = biological target: T2, Receptor-type tyrosine-protein kinase FLT3 (Mus musculus) (UniProt Q00342); test: (§1) Inhibition of FLT3 in Balb/c mouse BMDCs assessed as suppression of FLT3L-induced pDC formation measured as lower left quadrant cells level treated on day 9 post 9 days of FLT3L-stimulation measured after 24 hrs by CD11c PerCP and CD45R/B220 FITC staining based flow cytometric analysis (reference value: 36.5%); design: scale not given: the % may be the effect or the level left
T2 sequence (whole entry): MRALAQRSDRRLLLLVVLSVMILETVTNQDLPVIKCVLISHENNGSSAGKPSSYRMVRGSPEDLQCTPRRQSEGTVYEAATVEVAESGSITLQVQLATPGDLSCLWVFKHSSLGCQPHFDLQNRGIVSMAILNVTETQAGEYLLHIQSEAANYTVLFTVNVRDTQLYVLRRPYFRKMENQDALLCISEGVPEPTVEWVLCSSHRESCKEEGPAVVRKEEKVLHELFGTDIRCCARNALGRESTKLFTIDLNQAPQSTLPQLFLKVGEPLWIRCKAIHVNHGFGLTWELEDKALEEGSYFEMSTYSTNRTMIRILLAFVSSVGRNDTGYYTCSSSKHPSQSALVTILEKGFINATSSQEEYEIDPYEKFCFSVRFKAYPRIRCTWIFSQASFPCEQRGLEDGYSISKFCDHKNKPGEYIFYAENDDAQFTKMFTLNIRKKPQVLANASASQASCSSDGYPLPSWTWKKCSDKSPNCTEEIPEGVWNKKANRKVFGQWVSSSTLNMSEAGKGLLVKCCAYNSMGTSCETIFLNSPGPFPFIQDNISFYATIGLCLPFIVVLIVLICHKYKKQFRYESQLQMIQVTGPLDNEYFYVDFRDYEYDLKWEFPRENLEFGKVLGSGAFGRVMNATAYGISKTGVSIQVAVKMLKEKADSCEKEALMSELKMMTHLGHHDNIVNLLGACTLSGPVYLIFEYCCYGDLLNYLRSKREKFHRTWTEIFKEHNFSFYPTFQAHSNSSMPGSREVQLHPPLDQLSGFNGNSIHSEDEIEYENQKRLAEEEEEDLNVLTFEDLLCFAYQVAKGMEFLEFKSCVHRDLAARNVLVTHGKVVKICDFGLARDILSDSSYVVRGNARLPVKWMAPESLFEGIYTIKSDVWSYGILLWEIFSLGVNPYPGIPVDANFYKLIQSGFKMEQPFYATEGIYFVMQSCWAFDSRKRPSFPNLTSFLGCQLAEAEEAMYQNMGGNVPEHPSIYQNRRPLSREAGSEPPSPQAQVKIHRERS
In short: (§2)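 BALB/c bone marrow cells were cultured at 1×10^6/ml with FLT3L in supplemented RPMI-1640 for 9 days. Compound in DMSO or 0.1% DMSO was added on day 9 for 24 h. Cells were stained for 30 min with CD11c PerCP plus B220 FITC (pDC: CD11c+ B220+) or MHC II FITC (mDC: CD11c+ MHC II+), then analysed by flow cytometry. Three independent experiments.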

[3] = biological target: T2, Receptor-type tyrosine-protein kinase FLT3 (Mus musculus); test: as §1, with “right” for “left”, “2.8%)” for “36.5%)”; design: scale not given: the % may be the effect or the level left; in short: as §2
[4] = biological target: T2, Receptor-type tyrosine-protein kinase FLT3 (Mus musculus); test: Inhibition of FLT3 in mouse BMDCs assessed as suppression of STAT3 phosphorylation at 10 and 100 nM treated on day 9 post 9 days of FLT3L-stimulation measured after 1 hr by Western blot analysis
In short: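 Bone marrow cells were cultured 9 days with FLT3L in supplemented RPMI-1640, then exposed to compound or 0.1% DMSO for 1 h on day 9. Whole cells were lysed and immunoblotted with rabbit antibodies to STAT3, STAT5, pSTAT3 and pSTAT5. Three independent experiments.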

[5] = species on record: Mus musculus; test: Antipsoriatic activity in K14-VEGF transgenic mouse model of psoriasis assessed alleviation in lack of granular layer at 0.05% applied tropically over lesion for continuous 29 days by H and E staining method relative to vehicle control; assay type: functional, organism-based
In short: (§3)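 Homozygous K14-VEGF mice, 3–4 months old, with moderate to serious psoriasis; n=3 per group. Cream with 0.05% compound or vehicle cream smeared on lesions. Head and neck tissue sections taken after 29 days of treatment and HE-stained. Baker pathological score from 5 random fields, given as mean and SD. Epidermal thickness from 8 random fields, given as mean ± SEM.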

[6] = species on record: Mus musculus; test: Antipsoriatic activity in K14-VEGF transgenic mouse model of psoriasis assessed as reduction in infiltrated lymphocytes at 0.05% applied tropically over lesion for continuous 29 days by H and E staining method relative to vehicle control; assay type: functional, organism-based; in short: as §3
[7] = species on record: Mus musculus; test: Antipsoriatic activity in K14-VEGF transgenic mouse model of psoriasis assessed as upper left quadrant FLT3+/CD11c+/B220+ pDC cells in psoriatic plaque lesion at 0.05% applied tropically over lesion for continuous 29 days by flow cytometric analysis (reference value: 58.4%); assay type: functional

SMILES: CC(C)(C)c1cc(NC(=O)Nc2ccc(Oc3ncnc4[nH]ncc34)c(F)c2)no1
- IC50 [1]: 5 nM
- Activity [2]: 47.2%
- Activity [3]: 4.63%
- inhibition [4]: Active
- Activity [5]: Active
- Activity [6]: Active
- Activity [7]: 79.4%
